# Source: PubChem
# TNF necrop inh = inhibitors of TNF-alpha triggered necroptosis, primary screen, cell-based, Jurkat FADD-/-, single concentration; Jurkat FADD-/- TNF necroptosis rescue, ATP luminescence, 24 h; 0 = TNF only, 100 = no-TNF cells; activation (protection from cell death), % at 10 µM; 220,000 compounds, 0.068% hits;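 active = activation, meaning protection from cell death, of at least 50% relative to plate controls; inactive = activation below 50%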;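 also: necroptosis triggered by 40 ng/mL TNF-alpha added together with compound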
# zVAD death inh = inhibitors of zVAD-triggered necroptosis, primary screen, L929 cells; L929 zVAD necroptosis rescue, ATP luminescence, 24 h; with zVAD 60 µM; viability rescue, % at 10 µM; 220,000 compounds, 0.38% hits;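 active = activation, scaled between plate controls, above about 75%, limit read from the data; inactive = activation under that limit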;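 also: 0% = zVAD with DMSO and 100% = DMSO alone without zVAD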
# Autophagy HCS = autophagy modulators in MEF cells, primary screen, imaging, high-content, MEF GFP-LC3; MEF GFP-LC3 puncta imaging; test concentration mostly 10 µM; 190,000 compounds, 0.98% hits; calls only at 10 µM (by protocol); AID 463193, 2010;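 active = percentage of spot-positive cells more than 3 SD above its plate mean, without a fluorescence outlier flag or 80% toxicity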;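 also: spot-positive cell cutoff set from DMSO-treated cells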
# Hck Nef HTS = inhibitors of Nef-activated human Hck kinase, primary screen, biochemical, Z-Lyte FRET, 384-well, Hck-YEEI; inhibition, % at 20 µM; AID 463187, 2010; Recombinant Hck-YEEI plus Nef, Z-Lyte FRET kinase assay; Tyrosine-protein kinase HCK (Homo sapiens), P08631; 220,000 compounds, 0.68% hits;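 active = Hck-Nef kinase inhibition above about 50%, limit read from the data; inactive = inhibition below that limit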;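 also: 0% = DMSO with Hck plus Nef and 100% = Hck alone without Nef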
# Target sequence (P08631 whole entry, looked up): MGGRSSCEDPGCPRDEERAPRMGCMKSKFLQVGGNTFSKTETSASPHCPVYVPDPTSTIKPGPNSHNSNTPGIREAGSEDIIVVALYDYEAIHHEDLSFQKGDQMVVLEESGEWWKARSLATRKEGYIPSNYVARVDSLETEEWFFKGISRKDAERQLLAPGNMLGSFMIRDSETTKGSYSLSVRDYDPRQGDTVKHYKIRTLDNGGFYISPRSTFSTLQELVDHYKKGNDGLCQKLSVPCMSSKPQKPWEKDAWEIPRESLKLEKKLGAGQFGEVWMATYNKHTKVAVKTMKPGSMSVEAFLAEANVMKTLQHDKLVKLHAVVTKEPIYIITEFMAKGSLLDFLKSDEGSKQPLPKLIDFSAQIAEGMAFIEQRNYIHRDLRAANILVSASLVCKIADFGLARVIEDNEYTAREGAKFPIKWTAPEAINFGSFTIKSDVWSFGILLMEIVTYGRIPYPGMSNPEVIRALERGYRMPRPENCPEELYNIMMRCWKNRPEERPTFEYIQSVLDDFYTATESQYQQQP
# Dynein cargo inh = inhibitors of GR-EGFP nuclear translocation, primary screen, dynein cargo transport inhibitor project, imaging, high-content, 3617.4 mouse cells; test concentration mostly 20 µM; stimulated with dexamethasone, 1 µM; stronger effect = lower value; z-score, hits read low; 220,000 compounds, 0.47% hits;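 active = plate z-score of nuclear minus cytoplasmic receptor signal below a set negative limit, without overly bright fluorescence or cell loss, cut at about -3.5 in these data, passing the limit was not always enough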;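 also: z-score of nuclear minus cytoplasmic ring GR-EGFP intensity difference per well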
#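 Buffer or medium – tet-free medium with charcoal-stripped serum · Signal – automated 10x imaging of fixed Hoechst-stained cells · Also added – dexamethasone agonist, 1.0 µM final, for 30 min · Incubation – induction 48 h, compound 1 h, agonist 30 min · Read-out – GR-EGFP nuclear translocation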
# Mdm2 ligase inh = MDM2-luciferase reporter signal enhancers, primary screen, MDM2 E3 ligase inhibitor project, cell-based, luminescence, 1536-well; E3 ubiquitin-protein ligase Mdm2 (Homo sapiens), Q00987; cell-based MDM2 ubiquitination luciferase reporter, 2 h; 0 = plate control, 100 = twice control, blank-subtracted; signal enhancement, % at 5 µM; 210,000 compounds, 0.11% hits;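 active = signal enhancement of 30% or more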;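 also: luminescence tracks abundance of the self-degrading MDM2-luciferase fusion protein; higher signal means inhibition of MDM2 E3 ligase activity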
#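 Test system: mammalian cells stably expressing self-ubiquitinating, self-degrading MDM2 E3–luciferase fusion; Amount: 2000 cells in each well; Medium: DMEM; Schedule: 4 h settle plus 2 h compound, 37 °C; Technique: SteadyLite luciferase luminescence after 15 min room-temperature reagent incubation; Benchmarks: plate control and blank wells.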
# * hit, by the source's call; i = inactive; x = no result shown; + = active, no number. Only some compounds are listed: those with a hit (about 2.4% of all), similar ones and a draw of the others.
SMILES,TNF necrop inh,zVAD death inh,Autophagy HCS,Hck Nef HTS,Dynein cargo inh,Mdm2 ligase inh
O=C(CCc1ccccc1)NNC(=S)NC(=O)c1ccc(Cl)cc1,-3,0,i,-1,0.78,-10
COc1ccccc1-c1cc(C(F)(F)F)nc(S(=O)(=O)CCCC(=O)Nc2cccnc2Cl)n1,-13,-1,i,32,-4.4*,43*
COC(=O)C1=CN(Cc2cccs2)C=C(C(=O)OC)C1c1ccc(OC)cc1OC,1,-2,i,68*,-0.5,0
Cc1nc(N)sc1N=Nc1ccc(F)cc1,0,1,i,9,-0.45,-2
Cc1ccc(NC2=C(Cl)C(=O)N(C3CCCCC3)C2=O)cc1,1,0,i,0,0.058,-3
Clc1ccc(N=c2ssnc2Cl)cc1,-5,0,i,-21,-4.3*,-19
Nc1nc(SCc2ccc(F)cc2)ns1,-2,0,i,20,-1.2,-2
CN(C)CCCn1c(N)c(S(=O)(=O)c2ccccc2)c2nc3ccccc3nc21,-4,0,x,85*,-0.14,-11
Cc1cccc(OCCn2c(NC(=O)c3ccco3)nc3ccccc32)c1,1,0,+,0,-0.9,-11
Cn1nnnc1SCc1ccccc1F,25,77*,i,-8,0.77,-7
COc1ccc(Cl)cc1C(=O)NCC(c1ccco1)N1CCCC1 (configuration not stated),0,0,+,-9,-0.22,-6
C/C(=N\N=C1/NC(=O)C(C)S1)c1ccco1 (configuration not stated),0,0,i,-18,1.9,-12
OC(c1ccccc1)c1nc2ccccc2s1 (configuration not stated),50*,6,i,1,-0.45,-1
O=C(O)c1ccc(/C=N/Nc2nc3ccccc3[nH]2)cc1,-2,0,x,-6,2.7,-13
CC12CC(NC(=O)N1CCc1ccccc1)c1cc(Cl)ccc1O2 (configuration not stated),0,0,i,1,0.011,-17
CCc1nnc(NS(=O)(=O)c2ccc(NC(=S)NC(=O)/C=C/c3ccccc3)cc2)s1,5,2,i,5,-0.18,-2
COc1cc(-c2nnc(SCC(=O)Nc3cc(C)on3)n2C)cc(OC)c1O,-2,1,i,1,0.16,-1
Cc1cc(C)n(-c2nc3c(c(=O)[nH]c(=O)n3C)n2CC(O)COc2ccc(Cl)cc2Cl)n1 (configuration not stated),-5,0,+,1,-0.091,-1
Brc1ccc(-c2cnc(-c3cccs3)o2)cc1,0,0,i,0,0.25,32*
COc1ccc(OC)c2c1sc(=NC(=O)c1cccc(N3C(=O)CCC3=O)c1)n2C,-5,0,+,2,-0.49,-12
O=C(Nc1ccc(NC(=O)c2sc3ccccc3c2Cl)cc1)c1ccco1,1,0,i,13,0.62,-8
O=C(O)C1CCCCC1C(=O)Nc1nc(-c2ccc(Cl)s2)cs1 (configuration not stated),-1,3,i,70*,0.21,14
COc1ccc(NC(=O)CN2CCN(C(=S)NC3CCCC3)CC2)cc1,1,0,x,19,-0.52,-1
CC(O)CNc1nc2ccccc2n1CC(=O)N1CCN(Cc2ccccc2)CC1 (configuration not stated),2,0,i,18,-0.51,-6
COc1ccc(C(=O)N/C(=C/c2cccs2)c2nc3ccccc3[nH]2)cc1OC,-1,1,i,6,-0.58,12
SMILES,TNF necrop inh,zVAD death inh,Autophagy HCS,Hck Nef HTS,Dynein cargo inh,Mdm2 ligase inh
CS(=O)(=O)N1CCN(c2ccc([N+](=O)[O-])c(NCc3ccc(Cl)cc3)c2)CC1,1,0,i,98*,-0.21,-7
CCc1nc2ccccc2n1CCC(C)C,-3,0,i,2,-0.47,-9
O=C(Nc1ccon1)c1sc2cc(F)ccc2c1Cl,-4,0,+,6,-0.36,-2
O=[N+]([O-])c1ccc(N/N=C/c2ccc(OCc3cccc4ccccc34)cc2)nc1,0,1,+,-21,-0.12,-12
CCS(=O)(=O)Nc1cc(-c2nc3cccnc3s2)ccc1C,0,49,i,1,-0.36,-14
COc1ccc(C(=O)c2ccc(N(C)C)cc2)c2ccccc12,-17,-3,+,10,-0.48,6
COc1ccc(S(=O)(=O)N(C)CC(=O)NCc2cccnc2)cc1Cl,1,0,i,-16,-0.52,-13
Cc1cc(C)nc(Nc2n[nH]c(-c3ccccc3C)n2)n1,-2,4,+,-1,1.4,-8
CC(C)OC(=O)/C(=C\c1cccc2ccccc12)NC(=O)c1ccccc1,0,0,i,2,0.66,-7
OCC1(Cc2ccc(Cl)cc2)CCN(Cc2ccccc2F)CC1,3,1,i,-2,-0.031,-12
O=C(O)c1cccc2c1C(=O)c1ccccc1-2,3,1,x,-2,1.4,-5
O=C1CN(C(=O)c2cc3ccccc3oc2=O)C(c2ccc(F)cc2)c2cc(Br)ccc2N1 (configuration not stated),6,0,+,-9,-0.27,x
CC(C)(C)OC(=O)NCCc1nnc(SCc2ccccc2Cl)o1,-3,1,i,0,-1,-11
COc1c(C)cc(Br)cc1C(=O)Nc1ccc(Cc2ccncc2)cc1,2,38,+,14,-0.66,-1
O=C(O)C1CCC(Cn2c(SCc3cc(=O)n4cc(Cl)ccc4n3)nc3ccsc3c2=O)CC1 (configuration not stated),-3,3,i,-1,-0.2,-8
CCOc1ccc2nc(N3C(=O)/C(=C/c4ccc(Cl)cc4)NC3=S)sc2c1,-1,0,+,20,1.4,-12
COc1cc(OC)cc(C(=O)N2CCC(C(=O)Nc3ccc4c(c3)OCCO4)CC2)c1,1,0,i,2,-1.2,-9
N=c1c(C(=O)NC2CCCC2)cc2c(=O)n3ccccc3nc2n1CCN1CCOCC1,-1,0,i,34,-0.054,-6
